Tests used:
Homo sapiens [1] = organism: Homo sapiens; assay: The compound was evaluated for the optical density at concentrations 10E-7 M in MCF-7 cell culture in the presence of estradiol.; type: ADME
How it was run: (§1)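 MCF-7 cells seeded at 10000 cells/mL in 96-well dishes and cultured 24 h. Compound (final 10⁻⁷, 10⁻⁶ or 10⁻⁵ M) was then added together with estradiol at 10⁻⁸ M final to test whether estradiol antagonizes growth inhibition. After 5 days, cells were ethanol-fixed (90%) and hematoxylin-stained, and optical density was read at 540 nm.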

Homo sapiens [2] = organism: Homo sapiens; assay: The compound was evaluated for the optical density at concentration 10E-5 M in MCF-7 cell culture.; type: ADME
Homo sapiens [3] = organism: Homo sapiens; assay: The compound was evaluated for the optical density at concentration 10E-6 M in MCF-7 cell culture in the presence of estradiol.; type: ADME; how it was run: as §1
Homo sapiens [4] = organism: Homo sapiens; assay: The compound was evaluated for the optical density at concentration 10E-6 M in MCF-7 cell culture.; type: ADME
Homo sapiens [5] = organism: Homo sapiens; assay: The compound was evaluated for the optical density at concentration 10E-7 M in MCF-7 cell culture.; type: ADME
Homo sapiens [6] = organism: Homo sapiens; assay: The compound was evaluated for the optical density at concentrations 10E-5 M in MCF-7 cell culture in the presence of estradiol.; type: ADME; how it was run: as §1
[7] = target: Estrogen receptor (Rattus norvegicus) (UniProt P06211+Q62986)
[8] = target: Estrogen receptor (Homo sapiens) (UniProt P03372)
Sequence of Estrogen receptor (Homo sapiens) (P03372 whole entry, looked up): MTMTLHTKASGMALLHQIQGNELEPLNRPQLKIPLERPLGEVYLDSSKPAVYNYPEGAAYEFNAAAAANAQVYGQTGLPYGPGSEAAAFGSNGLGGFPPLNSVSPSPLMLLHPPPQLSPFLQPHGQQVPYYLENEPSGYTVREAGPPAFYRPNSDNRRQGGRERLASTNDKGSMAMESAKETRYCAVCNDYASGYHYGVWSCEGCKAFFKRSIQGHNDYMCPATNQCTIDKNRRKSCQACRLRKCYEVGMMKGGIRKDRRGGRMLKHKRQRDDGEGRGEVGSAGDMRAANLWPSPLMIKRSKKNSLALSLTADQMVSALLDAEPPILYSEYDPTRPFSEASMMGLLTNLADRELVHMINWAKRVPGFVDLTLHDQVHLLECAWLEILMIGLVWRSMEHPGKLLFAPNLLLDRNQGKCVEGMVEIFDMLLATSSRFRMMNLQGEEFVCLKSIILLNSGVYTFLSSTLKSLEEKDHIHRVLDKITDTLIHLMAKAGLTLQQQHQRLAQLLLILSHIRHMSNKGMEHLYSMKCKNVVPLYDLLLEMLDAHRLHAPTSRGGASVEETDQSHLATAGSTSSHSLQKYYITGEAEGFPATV

| SMILES | Optical density (Homo sapiens [1]) | Optical density (Homo sapiens [2]) | Optical density (Homo sapiens [3]) | Optical density (Homo sapiens [4]) | Optical density (Homo sapiens [5]) | Optical density (Homo sapiens [6]) | Affinity [7] | Affinity [8] |
| --- | --- | --- | --- | --- | --- | --- | --- | --- |
| CN(C)CCOc1ccc(C2=C(c3ccccc3)CCCc3ccccc32)cc1 | 0.379 | 0.058 | 0.438 | 0.182 | 0.244 | 0.098 | 1 | 0.02 |
| CN(C)CCOc1ccc(C2=C(c3ccccc3)CCc3ccccc32)cc1 | 0.45 | 0.049 | 0.385 | 0.288 | 0.39 | 0.079 | 0.5 | 0.02 |

Reference: ChEMBL document CHEMBL1123514 (J Med Chem, 1986)
